Data as given in ChEMBL document CHEMBL1153034, “Antileishmaniasis activity of flavonoids from Consolida oliveriana” (J Nat Prod, 2009).
Each block holds one molecule with its values, some of them ahead of it. Activity calls are given as the source filed them. No cut-off for these calls is given here.

Legend:
J774.2 = assay: Cytotoxicity against BALB/c mouse J774.2 cells after 72 hrs by trypan blue assay; format: cell-based
Procedure, shortened: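 J774.2 macrophages in MEM with 10% inactivated FBS, pH 7.2, seeded at 10⁵ cells/mL, 2 days at 37 °C in 5% CO₂. Fresh medium with compound at 100, 50, 25, 10 and 1 µM, 72 h. Dead cells counted by trypan blue (0.1% in phosphate buffer); viability relative to control. IC50 by linear regression of K_c values.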

Leishmania braziliensis [1] = assay: Antileishmanial activity against extracellular Leishmania braziliensis promastigotes after 72 hrs; format: functional, organism-based
Procedure, shortened: (§1)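 Promastigotes grown in MTL medium plus 10% inactivated FBS, air atmosphere, 28 °C. Compounds at 100, 50, 25, 10 and 1 µM, DMSO 0.1%. Parasites counted in a Neubauer hemocytometer at 24, 48 and 72 h. Average of three separate determinations.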

Leishmania peruviana [2] = assay: Antileishmanial activity against extracellular Leishmania peruviana promastigotes after 72 hrs; format: functional, organism-based; procedure, shortened: as §1
[3] = Ratio of compound IC50 to glucatim IC50 for BALB/c mouse J774.2 cells; format: ADME, cell-based; conditions: read-out: Ratio IC50
Leishmania peruviana [4] = assay: Antileishmanial activity against Leishmania peruviana infected in BALB/c mouse J774.2 cells assessed as decrease in parasite infection rate measured on day 10 relative to control; format: functional; design: scale not given: the % may be the effect or the level left
Leishmania peruviana [5] = assay: Inhibition of succinate catabolite excretion in Leishmania peruviana promastigotes at IC25 after 96 hrs by NMR spectroscopy; format: functional
Procedure, shortened: (§2)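 Promastigotes of L. (V.) peruviana or L. (V.) braziliensis in MTL medium (initial 5 × 10⁵ cells/mL) received drug at IC25; controls were untreated. After 96 h at 28 °C, cells were spun down at 1500 rpm for 10 min. Excreted end metabolites in the cell-free medium were identified by ¹H NMR and compared with fresh medium and untreated cultures.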

Leishmania peruviana [6] = assay: Inhibition of acetate catabolite excretion in Leishmania peruviana promastigotes at IC25 after 96 hrs by NMR spectroscopy; format: functional; procedure, shortened: as §2
Leishmania peruviana [7] = assay: Effect on pyruvate catabolite excretion in Leishmania peruviana promastigotes at IC25 after 96 hrs by NMR spectroscopy; format: functional, organism-based; procedure, shortened: as §2
Leishmania peruviana [8] = assay: Antileishmanial activity against Leishmania peruviana assessed as disruption of parasite cytoplasm at IC25 after 96 hrs by transmission electron microscopy; format: functional, organism-based
Procedure, shortened: (§3)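 L. (V.) peruviana MHOM/PE/1984/LC26 or L. (V.) braziliensis MHOM/BR/1975/M2904 promastigotes at 5 × 10⁶ cells/mL in MTL medium plus 10% inactivated FBS, in air at 28 °C, with drug at IC25 for 96 h. Pellets were PBS-washed, fixed 2 h at 4 °C in 2% (v/v) p-formaldehyde-glutaraldehyde in 0.05 M cacodylate (pH 7.4), and examined by TEM against untreated parasites.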

Leishmania peruviana [9] = assay: Increase in L-alanine catabolite excretion in Leishmania peruviana promastigotes at IC25 after 96 hrs by NMR spectroscopy; format: functional, organism-based; procedure, shortened: as §2
Leishmania peruviana [10] = assay: Antileishmanial activity against Leishmania peruviana assessed as abundance of morphologically altered glycosomes at IC25 after 96 hrs by transmission electron microscopy; format: functional, organism-based
Leishmania peruviana [11] = assay: Effect on glycerol catabolite excretion in Leishmania peruviana promastigotes at IC25 after 96 hrs by NMR spectroscopy; format: functional, organism-based; procedure, shortened: as §2
Leishmania peruviana [12] = assay: Antileishmanial activity against Leishmania peruviana assessed as induction of death of parasite with distortion of parasite body at IC25 after 96 hrs by transmission electron microscopy; format: functional, organism-based; procedure, shortened: as §3
Leishmania braziliensis [13] = assay: Antileishmanial activity against intracellular Leishmania braziliensis amastigotes after 72 hrs by Giemsa staining; format: functional, organism-based
Leishmania peruviana [14] = assay: Antileishmanial activity against intracellular Leishmania peruviana amastigotes after 10 days by Giemsa staining
[15] = Ratio of compound IC50 to pentostam IC50 for BALB/c mouse J774.2 cells; format: ADME, cell-based; conditions: read-out: Ratio IC50
Leishmania peruviana [16] = assay: Antileishmanial activity against Leishmania peruviana in BALB/c mouse J774.2 cells assessed as reduction of morphological conversion to parasite amastigote number per cell measured on day 10 by Giemsa staining relative to control; format: functional; design: scale not given: the % may be the effect or the level left
[17] = Mus musculus, BALB/c, J774.2, 72 h

Molecule: O=c1c(O)c(-c2ccc(O)c(O)c2)oc2cc(O)cc(O)c12 [QUERCETIN]
- IC50 (J774.2; [17]): 125 µM
- IC50 (Leishmania braziliensis [1]; Leishmania braziliensis, 72 h): 30.5 µM
- IC50 (Leishmania peruviana [2]; Leishmania peruviana, 72 h): 60 µM

Molecule: CC(=O)Oc1cc(OC(C)=O)c2c(=O)c(OC(C)=O)c(-c3ccc(OC(C)=O)c(OC(C)=O)c3)oc2c1
- selectivity ratio [3]: 10
- Activity (Leishmania peruviana [4]): 40%
- inhibition (INH) (Leishmania peruviana [5]): 30%
- inhibition (INH) (Leishmania peruviana [6]): 30%
- Activity (Leishmania peruviana [7]): Active
- Activity (Leishmania peruviana [8]): Active
- IC50 (J774.2; [17]): 109 µM
- Activity (Leishmania peruviana [9]): Active
- Activity (Leishmania peruviana [10]): Active
- IC50 (Leishmania braziliensis [1]; Leishmania braziliensis, 72 h): 46.8 µM
- Activity (Leishmania peruviana [11]): Active
- Activity (Leishmania peruviana [12]): Active
- Activity (Leishmania braziliensis [13]): Active
- Activity (Leishmania peruviana [14]): Active
- IC50 (Leishmania peruviana [2]; Leishmania peruviana, 72 h): 11.2 µM
- selectivity ratio [15]: 10
- Activity (Leishmania peruviana [16]): 72%

Molecule: MEGLUMINE ANTIMONATE
- IC50 (J774.2; j774.2): 15.2 µM
- IC50 (Leishmania braziliensis [1]): 25.6 µM
- IC50 (Leishmania peruviana [2]): 15.3 µM

Second part, led by results:

- IC50 (Leishmania braziliensis [1]; Leishmania braziliensis, 72 h): 52.5 µM
- IC50 (Leishmania peruviana [2]; Leishmania peruviana, 72 h): 53.3 µM
Molecule: O=c1c(O[C@@H]2O[C@H](CO)[C@H](O)[C@H](O)[C@H]2O)c(-c2ccc(O)cc2)oc2cc(O)cc(O)c12 [TRIFOLIN]
- IC50 (J774.2; [17]): 161 µM

- IC50 (Leishmania braziliensis [1]; Leishmania braziliensis, 72 h): 51.6 µM
- IC50 (Leishmania peruviana [2]; Leishmania peruviana, 72 h): 87 µM
Molecule: CC(=O)OC[C@H]1O[C@@H](Oc2c(-c3ccc(O)c(O)c3)oc3cc(O)cc(O)c3c2=O)[C@H](O)[C@@H](O)[C@H]1O
- IC50 (J774.2; [17]): 61.3 µM

- IC50 (Leishmania braziliensis [1]; Leishmania braziliensis, 72 h): 53.6 µM
- IC50 (Leishmania peruviana [2]; Leishmania peruviana, 72 h): 71.3 µM
Molecule: O=c1c(O)c(-c2ccc(O)cc2)oc2cc(O)cc(O)c12 [KAEMPFEROL]
- IC50 (J774.2; [17]): 53.7 µM
